Measured values: ChEMBL document CHEMBL1154860, “Synthesis and investigation of inhibition effect of fluorinated sulfonamide derivatives on carbonic anhydrase” (Eur J Med Chem, 2010)
Calls of active or inactive are those of the source. The calls are words filed in the database; no cut-off is given here.

Key:
[1] = Inhibition of bovine carbonic anhydrase assessed as conversion of 4-nitrophenyl acetate to 4-nitrophnolate after 5 mins; set-up: species or system Bos taurus
Method in brief: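 Bovine CA at 2.9 × 10^-6 M (concentration set from A280) measured by initial rate of 4-nitrophenyl acetate hydrolysis, substrate in acetone/water over a range of concentrations. 4-Nitrophenolate formation followed at 348 nm, pH 8, with non-enzymatic hydrolysis subtracted. Inhibitors dissolved in distilled–deionized water. Triplicates at each substrate and inhibitor concentration; IC50 is the mean of 3 assays.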

[2] = Cytotoxicity in sheep RBC assessed as hemolysis at 62.5 uM after 20 mins; assay type: cell-based, Ovis aries; details: erythrocyte
Method in brief: (§1)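 Sheep erythrocytes were washed three times in PBS pH 7.4 just before the assay and used at a final 5% cell concentration in the same buffer. After incubation with compound, samples were centrifuged and supernatant absorbance was read at 405 nm. The 0% and 100% hemolysis references were erythrocyte stock in PBS and in distilled water, processed identically.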

[3] = Cytotoxicity in sheep RBC assessed as hemolysis at 0.125 to 1000 uM after 20 mins; assay type: cell-based, Ovis aries; details: erythrocyte; method in brief: as §1
[4] = Cytotoxicity in sheep RBC assessed as hemolysis at 1000 uM after 20 mins; assay type: cell-based, Ovis aries; details: erythrocyte; method in brief: as §1
[5] = Cytotoxicity in sheep RBC assessed as hemolysis at 31.25 uM after 20 mins; assay type: cell-based, Ovis aries; details: erythrocyte; method in brief: as §1
Bos taurus = species on record: Bos taurus; experiment: Inhibition of bovine carbonic anhydrase assessed as conversion of 4-nitrophenyl acetate to 4-nitrophnolate at 0.27 to 2.07 uM after 5 mins
Method in brief: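 Native bovine CA, concentration set from A280 (2.9 × 10^-6 M). Initial rate of 4-nitrophenyl acetate hydrolysis followed at 348 nm at pH 8. Substrate was 1.04 × 10^-3 to 1.875 × 10^-4 M, prepared in acetone/water, and inhibitors were dissolved in water. Non-enzymatic hydrolysis was subtracted, each point was run in triplicate, and values are means of 3 assays.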

Carbonic anhydrase 2 = Carbonic anhydrase 2 (Homo sapiens, UniProt P00918); experiment: Inhibition of human carbonic anhydrase 2 assessed as conversion of 4-nitrophenyl acetate to 4-nitrophnolate after 5 mins

IC50 [1] [nM]	Compound	further results
1500	NS(=O)(=O)C(F)(F)F [TRIFLUOROMETHANESULFONAMIDE]	
1350	CC(=O)Nc1nnc(S(N)(=O)=O)s1 [ACETAZOLAMIDE]	
2090	NS(=O)(=O)CCC(F)(F)C(F)(F)C(F)(F)C(F)(F)F	
1900	NS(=O)(=O)CCC(F)(F)C(F)(F)C(F)(F)C(F)(F)C(F)(F)C(F)(F)F	

The next lines start with the compound.

Compound	IC50 [1] [nM]	further results
NS(=O)(=O)C(F)(F)C(F)(F)C(F)(F)C(F)(F)C(F)(F)C(F)(F)C(F)(F)C(F)(F)F	1580	Activity [2]: Toxic
NS(=O)(=O)C(F)(F)C(F)(F)C(F)(F)C(F)(F)F [SODIUM PERFLUOROBUTANESULFONAMIDE]	1670	
NS(=O)(=O)C(F)(F)C(F)(F)C(F)(F)C(F)(F)F	1490	
NS(=O)(=O)CCC(F)(F)C(F)(F)C(F)(F)C(F)(F)C(F)(F)C(F)(F)C(F)(F)C(F)(F)F	1660	
NS(=O)(=O)C(F)(F)C(F)(F)C(F)(F)C(F)(F)C(F)(F)C(F)(F)F	1470	Activity [3]: Non-toxic; Activity [4]: Non-toxic
[NH-]S(=O)(=O)C(F)(F)C(F)(F)C(F)(F)C(F)(F)C(F)(F)C(F)(F)C(F)(F)C(F)(F)F.[Na+] [SODIUM PERFLUOROOCTANESULFONAMIDE]	1790	Activity [5]: Toxic
CCCCCCCCS(N)(=O)=O		inhibition (Bos taurus): inactive
CCCCCCS(N)(=O)=O		inhibition (Bos taurus): inactive
NS(=O)(=O)C(F)(F)C(F)(F)C(F)(F)C(F)(F)C(F)(F)C(F)(F)C(F)(F)F	1720	
NS(=O)(=O)C(F)(F)C(F)(F)C(F)(F)C(F)(F)S(N)(=O)=O	1740	
[NH-]S(=O)(=O)C(F)(F)C(F)(F)C(F)(F)C(F)(F)C(F)(F)C(F)(F)F.[Na+] [SODIUM PERFLUOROHEXANESULFONAMIDE]	1380	IC50 (Carbonic anhydrase 2): 122 nM; Activity [4]: Non-toxic
